Most compounds without a hit are left out; they make up all but 2.7% or so of the library.
E-selectin induc: E-selectin induction in HUVECs, primary screen, imaging, HUVEC, immunofluorescence imaging, single point | P16581 | normalized: neutral wells 0, TNF-alpha wells 100 | activation, % at 7.58 µM | actives 0.37% (n = 260,000);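 active = mean E-selectin-positive cell signal at least 10% of the positive control, reached in at least 60% of replicates, without over 20% cell loss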
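material = human umbilical vein endothelial cells (HUVEC), E-selectin induction | quantity = 3,000 cells/well | medium = EGM-2 growth medium on 0.1% gelatin-coated wells | technique = immunofluorescence imaging | read-out basis = % PE-positive cells | control set = TNF-alpha positive control, DMSO neutral control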
S100A4 MyoIIA: inhibitors of S100A4-myosin IIA peptide binding, primary screen, biochemical, fluorescence polarization, TAMRA-MyoIIA peptide. inhibition, % at 10.7 µM. AID 652163, 2013. Protein S100-A4 (Homo sapiens), P26447. actives 0.14% (n = 360,000);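 active = mean inhibition of at least 70% across replicates, with every replicate also reaching that level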
Target sequence (P26447 whole entry, looked up): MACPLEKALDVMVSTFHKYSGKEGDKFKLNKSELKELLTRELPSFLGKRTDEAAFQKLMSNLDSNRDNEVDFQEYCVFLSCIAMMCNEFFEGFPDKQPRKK
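Material: S100A4 monomer protein | Medium: HEPES pH 7.2 with CaCl2, KCl, NaCl, DTT, Triton | Reagent: Labelled myosin peptide probe, 5 nM | Doses: One dose per compound | Times: 5 min incubation before reading | Benchmarks: Neutral control DMSO, positive control TFP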
Env fusion inh: inhibitors of HIV-1 Env-driven cell-cell fusion, primary screen, HeLa-JRFL effector, CEM21 target cells, luciferase; AID 651610, 2012; actives 1.1% (n = 360,000); inhibition, % at 12.3 µM;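 active = mean replicate inhibition score of at least 50 and every replicate individually at or above 50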;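 note: 0% = plate neutral controls and 100% = maraviroc near 300 nM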
CFTR F508del cor: F508del CFTR correction, initial screen, CFBE line, single point; CFBE cells, YFP halide quenching; stimulated with forskolin plus potentiator P3; % fluorescence drop versus neutral controls; activity (quench increase), % at 7.58 µM; actives 0.36% (n = 350,000); AID 720511, 2013;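 active = mean added fluorescence quench of at least 8% versus neutral control, with both replicates also reaching 8%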;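 note: cells transiently co-express mutant CFTR-F508del with the halide-sensitive YFP; corrector assay measuring rescue of mutant channel to the surface after 24 h compound exposure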
FGF22 binding: binders of human FGF22 protein, primary screen, FGF22 synaptogenesis inhibitor project, biophysical, thermal shift, single point. AID 651658, 2012. activity (Tm shift, normalised), % at 9.99 µM. actives 1.5% (n = 340,000). Fibroblast growth factor 22 (Homo sapiens), Q9HCT0. recombinant FGF22 thermal shift, SYPRO orange fluorescence; percent of sucrose octasulfate shift, DMSO zero;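 active = mean Tm shift, scaled 0 neutral to 100 positive control, at about 1.3% or above, every replicate too, limit read from the data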
Target sequence (Q9HCT0 whole entry, looked up): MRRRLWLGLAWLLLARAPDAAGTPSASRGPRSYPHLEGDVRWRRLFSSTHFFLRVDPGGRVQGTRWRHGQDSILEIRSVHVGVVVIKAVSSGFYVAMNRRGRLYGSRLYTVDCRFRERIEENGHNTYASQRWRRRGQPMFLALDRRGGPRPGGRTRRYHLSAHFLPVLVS
* = called active by the depositor; [ ] = remark or other dose.

What do the screens show for `COc1ccc(NC(=O)c2ccc(Oc3ncccn3)cc2)cc1`?
E-selectin induc: -0.1; S100A4 MyoIIA: 0.0; Env fusion inh: 4.1; CFTR F508del cor: -1.1; FGF22 binding: 43.8*

How did COCC(=O)Nc1ccc2c(c1)C(=O)N(C)C[C@H](OC)[C@@H](C)CN(Cc1cccnc1)[C@H](C)CO2 do in these assays?
E-selectin induc: 0.0; S100A4 MyoIIA: 17.4; CFTR F508del cor: -0.5; FGF22 binding: -0.1

Results for NC(=O)c1ccc(NC(=O)COC(=O)c2ccccc2SCC(=O)N2CCCC2)cc1 ?
E-selectin induc: 1.4; S100A4 MyoIIA: 1.4; Env fusion inh: -27.9; CFTR F508del cor: -2.0; FGF22 binding: 0.1

What do the screens show for `C#CCn1c(S(=O)(=O)Cc2ccc(F)cc2)nc(-c2ccccc2)c1-c1ccccc1`?
Env fusion inh: 66.2*

What do the screens show for `CCC/C(=C1/c2ccccc2C(=O)N1c1ccccc1)c1c(C)noc1C`?
E-selectin induc: -0.5; S100A4 MyoIIA: -2.3; Env fusion inh: 15.2; CFTR F508del cor: 3.7; FGF22 binding: 42.9*

Results for O=C(C[C@@H]1C[C@H]2c3cc(NC(=O)NC4CCCCC4)ccc3O[C@H]2[C@@H](CO)O1)NCc1ccncc1 ?
E-selectin induc: 0.0; S100A4 MyoIIA: -41.5; Env fusion inh: 61.5*[16.7 µM]; CFTR F508del cor: -1.9; FGF22 binding: -0.2

Results for Cc1cc(C(=O)CSc2nn3c(=O)c(C(C)(C)C)nnc3s2)c(C)n1C1CC1 ?
S100A4 MyoIIA: -9.4; Env fusion inh: 3.0; CFTR F508del cor: -0.7; FGF22 binding: 1.7*

How did CO[C@H]1CN(C)C(=O)c2ccc(NS(=O)(=O)CC(F)(F)F)cc2OC[C@@H](C)N(Cc2nccs2)C[C@H]1C do in these assays?
E-selectin induc: -0.1; S100A4 MyoIIA: 1.5; CFTR F508del cor: 0.6; FGF22 binding: 0.0

How did COC(=O)[C@@]12C[C@@H](CC(=O)NCc3cccc(C(F)(F)F)c3)C(=O)N(Cc3cccc4ccccc34)C1=CCC(C)(C)C2 do in these assays?
E-selectin induc: 0.8; S100A4 MyoIIA: 2.7; Env fusion inh: 11.4; CFTR F508del cor: -1.1; FGF22 binding: 23.4*

What do the screens show for `COc1ccc(-c2cnc3c(c2)C(=O)N([C@@H](C)CO)C[C@H](C)[C@@H](CN(C)C(=O)C2CCC2)O3)cc1`?
E-selectin induc: -1.8; S100A4 MyoIIA: -0.2; Env fusion inh: 9.2[16.7 µM]; CFTR F508del cor: 0.5; FGF22 binding: -0.1

What do the screens show for `COc1ccc(CC(N)c2csc(Nc3nncc4ccccc34)n2)cc1` (configuration not stated)?
E-selectin induc: 3.1; S100A4 MyoIIA: 2.8; Env fusion inh: 58.1*; CFTR F508del cor: 0.7; FGF22 binding: -0.2

How did CN1CCN(C(=O)/C(=C\c2cccnc2)NC(=O)c2cccc(Br)c2)CC1 do in these assays?
S100A4 MyoIIA: 48.0; Env fusion inh: 14.3; CFTR F508del cor: -1.8; FGF22 binding: 1.4*

What do the screens show for `CCCC#Cc1ccc2c(c1)O[C@@H](CN(C)C(=O)C1CCCCC1)[C@H](C)CN([C@H](C)CO)S2(=O)=O`?
E-selectin induc: 1.0; Env fusion inh: 62.3*[16.7 µM]; CFTR F508del cor: -0.3

What do the screens show for `Cc1nn(Cc2c(F)c(F)c(F)c(F)c2F)c(C)c1NC(=O)c1ccc(COc2ccc(Cl)cc2Cl)o1`?
E-selectin induc: -0.2; Env fusion inh: 67.8*

What do the screens show for `C[C@H]1CN([C@@H](C)CO)C(=O)Cc2cc(NC(=O)NC3CCCCC3)ccc2O[C@@H]1CN(C)Cc1ccc2c(c1)OCO2`?
E-selectin induc: 13.8; S100A4 MyoIIA: 8.3; CFTR F508del cor: -2.5; FGF22 binding: 0.2

How did CCCCCCCCN1C(=O)[C@H](CC(=O)NCc2ccc(OC)c(OC)c2)C[C@@]2(C(=O)OCC)CCCC=C12 do in these assays?
E-selectin induc: -3.1; S100A4 MyoIIA: -0.8; Env fusion inh: 69.7*; CFTR F508del cor: -1.2; FGF22 binding: -0.5

Results for Clc1ccc(N=C2SCCS2)cc1 ?
E-selectin induc: -0.1; S100A4 MyoIIA: 1.3; Env fusion inh: -4.9; CFTR F508del cor: -0.6; FGF22 binding: 0.1

How did Cc1ccc(-c2nc3cc(C)c(Br)c(C)n3c2Cc2ccccc2)cc1 do in these assays?
E-selectin induc: 0.0; S100A4 MyoIIA: -8.3; CFTR F508del cor: 0.9; FGF22 binding: -0.1

What do the screens show for `COc1ccc(CSc2nnc(-c3ccncc3)n2C)cc1F`?
E-selectin induc: -0.1; S100A4 MyoIIA: -20.8; Env fusion inh: 9.1; CFTR F508del cor: -1.1; FGF22 binding: 0.1

Results for CC[n+]1ccccc1/C=C/c1ccc(N(C)C)cc1 ?
S100A4 MyoIIA: -75.4; Env fusion inh: inconclusive; CFTR F508del cor: 2.5; FGF22 binding: 0.0

What do the screens show for `O=C(NC1CCCC1)C(=O)N(Cc1cccnc1)C(C(=O)NCc1ccco1)c1ccccc1F` (configuration not stated)?
E-selectin induc: 2.1; S100A4 MyoIIA: 1.0; Env fusion inh: 2.2; CFTR F508del cor: 1.6; FGF22 binding: 43.5*

How did CN(C(=O)c1ccccc1C(=O)OCC(=O)Nc1ccc(S(N)(=O)=O)cc1)c1ccccc1 do in these assays?
S100A4 MyoIIA: -5.0; Env fusion inh: -3.6; CFTR F508del cor: 8.2*; FGF22 binding: -0.1

Results for Cc1ccc(NC(=S)N(Cc2ccc(Br)cc2)Cc2ccc(C(=O)O)cc2)cc1C ?
S100A4 MyoIIA: 1.6; Env fusion inh: 1.6; CFTR F508del cor: -2.2; FGF22 binding: 43.0*

How did CCCCNC(=O)c1onc(CSc2ccccc2C)c1C(=O)O do in these assays?
E-selectin induc: -0.1; S100A4 MyoIIA: 1.5; CFTR F508del cor: 8.3*; FGF22 binding: 0.4

How did C[C@H]1CN([C@@H](C)CO)C(=O)c2cc(Br)cnc2O[C@@H]1CN(C)Cc1ccncc1 do in these assays?
E-selectin induc: -0.4; S100A4 MyoIIA: -4.4; Env fusion inh: -24.3[16.7 µM]; CFTR F508del cor: 2.2; FGF22 binding: 0.7

Results for C[C@H](CO)N1C[C@H](C)[C@H](CN(C)C(=O)Nc2ccccc2)Oc2c(NS(=O)(=O)c3cccs3)cccc2C1=O ?
E-selectin induc: 50.1*; Env fusion inh: -163.7[16.7 µM]; CFTR F508del cor: -3.5

What do the screens show for `CC(=O)N(c1ccccc1)c1ccc([N+](=O)[O-])cc1[N+](=O)[O-]`?
E-selectin induc: 1.3; Env fusion inh: 9.0

What do the screens show for `Cc1ccc(Nc2nc(-c3cccnc3)nc3ccccc23)cc1`?
E-selectin induc: -0.3; S100A4 MyoIIA: -0.6; Env fusion inh: 32.6; CFTR F508del cor: 11.9*; FGF22 binding: 0.2

How did C[C@H](CO)N1C[C@H](C)[C@@H](CN(C)Cc2ccccc2)Oc2ccc(NC(=O)Nc3cccc4ccccc34)cc2CC1=O do in these assays?
E-selectin induc: 1.5; S100A4 MyoIIA: 3.9; Env fusion inh: 6.9[16.7 µM]; CFTR F508del cor: 1.4; FGF22 binding: -0.9

Results for COc1ccc(CN(C)C[C@H]2Oc3ccc(NC(=O)Nc4ccc(F)cc4)cc3CC(=O)N([C@H](C)CO)C[C@H]2C)cc1 ?
E-selectin induc: -4.2; S100A4 MyoIIA: -4.0; CFTR F508del cor: -1.5; FGF22 binding: -0.4

What do the screens show for `COc1ccc(C(=O)Nc2ccc3c(c2)OC[C@@H](C)N(C(C)=O)C[C@H](C)[C@H](OC)CN(C)C3=O)cc1`?
E-selectin induc: -0.2; S100A4 MyoIIA: 2.7; CFTR F508del cor: 0.3; FGF22 binding: 0.3
